For assay [1], the target named is T1, C-X-C chemokine receptor type 6 (Homo sapiens, UniProt O00574). Kind of assay: Antagonist activity at Prolink-tagged human CXCR6 receptor assessed as inhibition of CXCL16-induced beta-arrestin recruitment by DiscoveRx cell based assay.
Target sequence in this assay (O00574 whole entry): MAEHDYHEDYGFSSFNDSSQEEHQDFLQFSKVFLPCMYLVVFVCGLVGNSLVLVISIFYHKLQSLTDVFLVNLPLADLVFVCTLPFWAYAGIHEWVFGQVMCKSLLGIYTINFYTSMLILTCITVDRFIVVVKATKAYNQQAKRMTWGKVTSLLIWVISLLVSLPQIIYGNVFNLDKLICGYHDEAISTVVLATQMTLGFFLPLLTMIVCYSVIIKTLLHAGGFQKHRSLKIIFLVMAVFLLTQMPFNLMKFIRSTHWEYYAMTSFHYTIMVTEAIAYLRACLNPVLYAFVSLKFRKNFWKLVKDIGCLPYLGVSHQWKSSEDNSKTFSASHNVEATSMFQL
The target in assay [2] is T1, C-X-C chemokine receptor type 6. Kind of assay: Antagonist activity at Prolink-tagged human CXCR6 receptor assessed as inhibition of CXCL16-induced beta-arrestin recruitment by DiscoveRx cell based assay relative to control. Further details: concentration or dose not given beside the values. The method in brief: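 CXCR6 β-arrestin cells in assay media without G418/hygromycin, 800 cells/well, grown overnight at 37 °C; compounds added acoustically (DMSO ≤0.3%), then 20 nM CXCL16 (final) for 90 min at 37 °C. PathHunter luminescence read. Normalized between CXCL16-alone and no-ligand wells; four-parameter fit with Hill slope fixed at 1; at least two runs on different days, averaged pIC50 ± SD.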
In general terms: Activated receptors often draw arrestin, which recruitment assays turn into a signal.
Target sequence in this assay (O00574 whole entry, looked up): as the sequence (O00574 whole entry) above

The target is the same in assay [3]. As to the kind of experiment: Antagonist activity at Prolink-tagged human CXCR6 receptor assessed as inhibition of forskolin-induced cAMP accumulation by DiscoveRx cell based assay. Format: functional. The procedure, abridged: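 Lance Ultra TR-FRET cAMP assay in CXCR6 β-arrestin cells, 500 cells/well in OptiMEM/2% FBS, grown overnight. Compound added, then forskolin (2.5 mM stock) in HBSS/HEPES/BSA/RO-20-1724 with or without 20 nM CXCL16, 30 min at room temperature. Eu-cAMP tracer and ULight anti-cAMP antibody added, read after 30 min. Curve fit with Hill slope 1; ≥2 independent runs.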
Background: Cyclic AMP is a second messenger, typically raised through Gs and lowered through Gi signalling.
Target sequence in this assay (O00574 whole entry): as above

Assay [4] shares this target. As to the kind of experiment: Antagonist activity at Prolink-tagged human CXCR6 receptor assessed as inhibition of forskolin-induced cAMP accumulation by DiscoveRx cell based assay relative to control. Format: functional. Further details: concentration or dose not given beside the values. The procedure, abridged: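 CXCR6 β-arrestin cells in OptiMEM with 2% FBS, 500 cells/well, grown overnight; compounds added, then forskolin with 20 nM CXCL16 (stock concentrations) in HBSS/HEPES/BSA with RO-20-1724, 30 min at room temperature. cAMP read by LANCE Ultra TR-FRET after a further 30 min. Hill slope fixed at 1; at least two runs on different days, averaged pIC50 ± SD.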
Target sequence in this assay (O00574 whole entry, looked up): as the sequence (O00574 whole entry) above

Usually IC50 stands for the point on the concentration scale where inhibition reaches its midpoint. For orientation: inhibition means the relative decrease from the control value, in per cent.

Structures are written as SMILES. The source made the active and inactive calls. The calls are words filed in the database; no cut-off is given here. Bounds are passed on as bounds.

On to `COc1cc(C(=O)N[C@@H]2C[C@H]3CCC[C@@H](C2)N3Cc2nc3c(Br)cccc3s2)cc(OC)c1OC`, for which the values for the IC50 in assay [1] and in assay [3] were 0.08 µM and 1 µM, respectively. For the same compound, the inhibition in assay [2] (concentration not given here) stood at 102%; in assay [4] (concentration not given here), 91%.
The matching figures for `COc1cc(C(=O)N[C@@H]2C[C@H]3CCC[C@@H](C2)N3Cc2nc3ccccc3o2)cc(OC)c1OC`: 6.9 µM, more than 50 µM, 83% and 26%.
Regarding `COc1cc(C(=O)N[C@@H]2C[C@H]3CCC[C@@H](C2)N3CC(=O)Nc2cccc(Cl)c2)cc(OC)c1OC`, the values for the 50% inhibitory concentration (IC50) in assay [1] and in assay [3] were 0.41 µM and 4.3 µM, respectively. Further, the results for the inhibition in assay [2] (concentration not given here) and in assay [4] (concentration not given here) were 105% and 97%, respectively.
The matching figures for `COc1cc(C(=O)N[C@@H]2C[C@H]3CCC[C@@H](C2)N3CC(=O)Nc2ccccc2Br)cc(OC)c1OC`: 0.16 µM, 0.9 µM, 105% and 104%.
For `COc1cc(C(=O)N[C@@H]2C[C@H]3CCC[C@@H](C2)N3Cc2ccc(Cl)cc2)cc(OC)c1OC`, the IC50 in assay [1] turned out to be 23.7 µM; in assay [3], 38.6 µM. Besides, the inhibition in assay [2] (concentration not given here) came out at 90%; in assay [4] (concentration not given here), 58%.
For `COc1ccccc1NC(=O)CN1[C@@H]2CCC[C@H]1C[C@H](NC(=O)c1cc(OC)c(OC)c(OC)c1)C2`, in that order: 2.1 µM, 14.7 µM, 102% and 100%.
`COc1cc(OC)cc(C(=O)N[C@@H]2C[C@H]3CCC[C@@H](C2)N3CC(=O)Nc2ccc(Cl)cc2)c1`: the concentration for half-maximal inhibition (IC50) in assay [1] and in assay [3] was more than 40 µM throughout. The inhibition entry in assay [2] and in assay [4] was “inactive” throughout.
Consider `COc1cc(C(=O)N[C@@H]2C[C@H]3CCC[C@@H](C2)N3Cc2ccccc2Cl)cc(OC)c1OC`, for which the IC50 in assay [1] came to 6.8 µM; in assay [3] it was 11.5 µM. For the same compound, the figures for the inhibition in assay [2] (concentration not given here) and in assay [4] (concentration not given here) were 99% and 101%, respectively.
Take `COc1ccc(NC(=O)CN2[C@@H]3CCC[C@H]2C[C@H](NC(=O)c2cc(OC)c(OC)c(OC)c2)C3)cc1`: the IC50 in assay [1] was 19 µM; in assay [3] it was more than 40 µM. Besides, in assay [2] (concentration not given here), the inhibition is 76%. Further, the inhibition entry in assay [4] was “inactive”.
In the case of `COc1cc(C(=O)N[C@@H]2C[C@H]3CCC[C@@H](C2)N3CC(=O)Nc2ccccc2)cc(OC)c1OC`, the results for the IC50 in assay [1] and in assay [3] were 5.8 µM and 30.6 µM, respectively. Further, the values for the inhibition in assay [2] (concentration not given here) and in assay [4] (concentration not given here) were 65% and 86%, respectively.
Consider `COc1cc(C(=O)N[C@@H]2C[C@H]3CCC[C@@H](C2)N3CC(=O)c2nc3ccccc3s2)cc(OC)c1OC`, for which the IC50 in assay [1] is 12.7 µM; in assay [3], more than 50 µM. The inhibition in assay [2] (concentration not given here) was determined as 75%. The inhibition entry in assay [4] was “inactive”.
Take `COc1cc(C(=O)N[C@@H]2C[C@H]3CCC[C@@H](C2)N3CC(=O)Nc2ccccc2C(F)(F)F)cc(OC)c1OC`: the half-inhibitory concentration (IC50) in assay [1] was 0.64 µM; in assay [3], 7.9 µM. The inhibition in assay [2] (concentration not given here) was found to be 101%; in assay [4] (concentration not given here), 105%.
For `COc1cc(C(=O)N[C@@H]2C[C@H]3CCC[C@@H](C2)N3Cc2cc3ccccc3s2)cc(OC)c1OC`, in that order: 0.9 µM, 25 µM, 93% and 49%.
For the compound `COc1cc(C(=O)N[C@@H]2C[C@H]3CCC[C@@H](C2)N3Cc2cc3ccccc3[nH]2)cc(OC)c1OC`, the values for the half-inhibitory concentration (IC50) in assay [1] and in assay [3] were 23.7 µM and more than 50 µM, respectively. Further, the inhibition in assay [2] (concentration not given here) worked out at 64%. In addition, in assay [4], the inhibition entry is “inactive”.
Consider `COc1cc(C(=O)N[C@@H]2C[C@H]3CC[C@@H](C2)N3CC(=O)Nc2ccccc2)cc(OC)c1OC`, for which the inhibition in assay [2] (concentration not given here) came to 63%. Also, the IC50 in assay [3] was more than 40 µM. The inhibition result in assay [4] was “inactive”.

Values taken from ChEMBL document CHEMBL4610036, “Discovery of small molecule antagonists of chemokine receptor CXCR6 that arrest tumor growth in SK-HEP-1 mouse xenografts as a model of hepatocellular carcinoma” (Bioorg Med Chem Lett, 2020).
